The values that follow come from ChEMBL document CHEMBL2396525, “Synthesis and anti-HCMV activity of 1-[ω-(phenoxy)alkyl]uracil derivatives and analogues thereof” (Bioorg Med Chem, 2013).

SMILES strings stand for the structures. pEC50: −log10 of the molar value. The source made the active and inactive calls. The calls are words filed in the database; no cut-off is given here.

For data set [1], the system named is Human alphaherpesvirus 2. The experiment in a line: Antiviral activity against Herpes simplex virus type 2 G. The format is functional, organism-based. The settings on record: strain G. In outline:
(§1)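 Confluent HEL, Vero, HeLa or MDCK cell cultures were inoculated with 100 CCID50 of virus alongside varying compound concentrations. Cytopathicity was scored when it reached completion in untreated virus controls. EC50 is the concentration that reduces virus-induced cytopathogenicity by 50%.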

Data set [2] relates to Human immunodeficiency virus 1. The experiment in a line: Antiviral activity against HIV1 3B infected in human CEM cells assessed as inhibition of virus-induced giant cell formation after 4 to 5 days. The format is functional, organism-based. To be noted: CCRF-CEM. An outline of the steps: (§2)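 CEM cells at about 3 × 10^5 cells/mL were infected with 100 CCID50 of HIV per mL, with compound dilutions present. They were incubated 4–5 days at 37 °C in humidified CO2, and syncytia were scored microscopically. EC50 is the concentration that inhibits giant cell formation by 50%.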

Data set [3] concerns Human immunodeficiency virus 2. The experiment in a line: Antiviral activity against HIV2 ROD infected in human CEM cells assessed as inhibition of virus-induced giant cell formation after 4 to 5 days. The format is functional, organism-based. The settings on record: ISOLATE ROD, CCRF-CEM. In outline: as §2
The subject of data set [4] is Influenza A virus. The experiment in a line: Antiviral activity against Influenza virus A virus H3N2. In kind it is functional, organism-based. In outline: (§3)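 The assay was a cell-based cytopathicity inhibition test on confluent monolayers with serial compound dilutions. EC50 was the concentration that reduced virus-induced cytopathicity by 50%.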
Data set [5] has as its system Human alphaherpesvirus 2. The experiment in a line: Antiviral activity against Herpes simplex virus type 2 Lyons. The format is functional, organism-based. In outline:
as §1

The test system of data set [6] is Vesicular stomatitis virus. The experiment in a line: Antiviral activity against Vesicular stomatitis virus. In kind it is functional, organism-based.
Another data set concerns Sindbis virus. The experiment in a line: Antiviral activity against Sindbis virus. In kind it is functional, organism-based. In outline: as §1
Data set [7] has as its system Human betaherpesvirus 5. The experiment in a line: Antiviral actiivty against Human herpesvirus 5 AD169 infected in HEL assessed as reduction of virus-induced plaque formation. In kind it is functional, organism-based. To be noted: Human betaherpesvirus 5, AD169. In outline: (§4)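 HCMV strains AD-169 and Davis were tested on confluent human embryonic lung fibroblast monolayers infected with 100 PFU in the presence of serial compound concentrations. Plaques were counted once formation was complete in untreated infected controls. EC50 is the concentration that cuts plaque formation by 50%.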

Data set [8] has as its system Human betaherpesvirus 5. The experiment in a line: Antiviral actiivty against Human herpesvirus 5 Davis infected in HEL assessed as reduction of virus-induced plaque formation. In kind it is functional, organism-based. The settings on record: Human betaherpesvirus 5, Davis. In outline:
as §4

Another data set deals with Punta Toro virus. The experiment in a line: Antiviral activity against Punta Toro virus. In kind it is functional, organism-based. In outline: as §1
A further data set deals with Coxsackievirus B4. The experiment in a line: Antiviral activity against Coxsackie B4 virus. The format is functional, organism-based. An outline of the steps:
as §1

Data set [9] in a line: Cytotoxicity against HEL assessed as minimum cytotoxic concentration required to cause microscopically detectable alteration in cell morphology. In kind it is cell-based. To be noted: human, HEL cells.
The subject of data set [10] is Respiratory syncytial virus. The experiment in a line: Antiviral activity against Respiratory syncytial virus Long. In kind it is functional, organism-based. An outline of the steps:
as §1

Another data set relates to HEL. The experiment in a line: Cytotoxicity against HEL. The format is cell-based. The settings on record: human.
The test system of a further data set is Influenza B virus. The experiment in a line: Antiviral activity against Influenza B virus. In kind it is functional, organism-based. In outline: as §3
For another data set, the system named is Human respirovirus 3. The experiment in a line: Antiviral activity against Parainfluenza virus 3. The format is functional, organism-based. An outline of the steps: as §1
The subject of data set [11] is Mammalian orthoreovirus 1. The experiment in a line: Antiviral activity against Reovirus-1. In kind it is functional, organism-based. In outline: as §1
Data set [12] deals with Human alphaherpesvirus 3. The experiment in a line: Antiviral activity against Varicella-zoster virus YS. In kind it is functional, organism-based. An outline of the steps:
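VZV was assayed by plaque formation. Confluent cell cultures received 10 or 100 PFU with varying compound concentrations, and plaques were recorded once complete in untreated infected controls. EC50 is the concentration that reduces plaque formation by 50%.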

The test system of data set [13] is Human alphaherpesvirus 1. The experiment in a line: Antiviral activity against thymidine kinase deficient acyclovir-resistant Herpes simplex virus type 1 KOS. The format is functional, organism-based.
The test system of data set [14] is Human alphaherpesvirus 1. The experiment in a line: Antiviral activity against Herpes simplex virus type 1 KOS. In kind it is functional, organism-based. In outline: as §1
Data set [15] has as its system Influenza A virus. The experiment in a line: Antiviral activity against Influenza virus A virus H1N1. The format is functional, organism-based. In outline:
as §3

Another data set has as its system Vaccinia virus. The experiment in a line: Antiviral activity against Vaccinia virus Lederle. In kind it is functional, organism-based. The settings on record: Orthopoxvirus vaccinia.
The test system of another data set is Feline coronavirus. The experiment in a line: Antiviral activity against Feline coronavirus. In kind it is functional, organism-based.
The subject of data set [16] is Human alphaherpesvirus 3. The experiment in a line: Antiviral activity against Varicella-zoster virus OKA. In kind it is functional. To be noted: strain Oka vaccine. In outline: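 Confluent cell monolayers were infected with 10 or 100 PFU of VZV in the presence of serial compound dilutions. Plaque formation was recorded once untreated infected controls reached completion. EC50 was the concentration that reduced plaque formation by 50%.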

With `Cc1ccccc1OCCCCCn1ccc(=O)[nH]c1=O`, the result (in the data set with Human alphaherpesvirus 2 [1]; in data set [2]; in [3]; in the data set with Influenza A virus [4]; in the data set with Human alphaherpesvirus 2 [5]; in data set [6]) was inactive. Moreover, the outcome (in the data set with Sindbis virus; in the data set on Punta Toro virus; with Coxsackievirus B4; in data set [10]; with Influenza B virus; with Human respirovirus 3) was inactive. Further, the outcome (in data set [11]; in the data set on Human alphaherpesvirus 3 [12]; in the data set with Human alphaherpesvirus 1 [13]; in the data set on Human alphaherpesvirus 1 [14]; in the data set with Influenza A virus [15]; with Vaccinia virus) was inactive. For the same compound, the result in the data set with Feline coronavirus and in the data set on Human alphaherpesvirus 3 [16] was inactive. The pEC50 with Human betaherpesvirus 5 [7] and in the data set with Human betaherpesvirus 5 [8] was below 4.00 each time. Besides, the MCC in data set [9] is above 100 µM. The CC50 with HEL is above 100 µM.

Turning to `Nc1ccc(OCCCCCn2ccc(=O)[nH]c2=O)cc1`, the outcome (with Human alphaherpesvirus 2 [1]; in data set [2]; in data set [3]; in the data set on Influenza A virus [4]; in the data set on Human alphaherpesvirus 2 [5]; in data set [6]) was inactive. The outcome (in the data set on Sindbis virus; with Punta Toro virus; in the data set with Coxsackievirus B4; in data set [10]; with Influenza B virus; with Human respirovirus 3) was inactive. Besides, the result (in data set [11]; with Human alphaherpesvirus 3 [12]; with Human alphaherpesvirus 1 [13]; in the data set on Human alphaherpesvirus 1 [14]; in the data set on Influenza A virus [15]; in the data set on Vaccinia virus) was inactive. For the same compound, the outcome in the data set on Feline coronavirus and in the data set with Human alphaherpesvirus 3 [16] was inactive. Also, the pEC50 in the data set on Human betaherpesvirus 5 [7] and in the data set with Human betaherpesvirus 5 [8] was 4.26 in each case. Moreover, the MCC in [9] is above 100 µM. The compound further gave a CC50 in the data set on HEL above 100 µM.

Turning to `O=c1ccn(CCCCCCCCOc2ccc(Br)cc2)c(=O)[nH]1`, the result (with Human alphaherpesvirus 2 [1]; in data set [2]; in [3]; in the data set on Influenza A virus [4]; with Human alphaherpesvirus 2 [5]; in data set [6]) was inactive. For the same compound, the result (in the data set on Sindbis virus; in the data set with Punta Toro virus; in the data set with Coxsackievirus B4; in data set [10]; with Influenza B virus; with Human respirovirus 3) was inactive. Besides, the outcome (in data set [11]; in the data set on Human alphaherpesvirus 3 [12]; in the data set on Human alphaherpesvirus 1 [13]; in the data set on Human alphaherpesvirus 1 [14]; in the data set on Influenza A virus [15]; in the data set with Vaccinia virus) was inactive. For the same compound, the result in the data set on Feline coronavirus and with Human alphaherpesvirus 3 [16] was inactive. The pEC50 is 4.92 with Human betaherpesvirus 5 [7] and 5.05 in the data set on Human betaherpesvirus 5 [8]. Further, the MCC in data set [9] was at least 100 µM. In addition, the CC50 in the data set on HEL is above 100 µM.

For `CCCOC(=O)c1ccc(OCCCCCn2ccc(=O)[nH]c2=O)cc1`, the outcome (in the data set on Human alphaherpesvirus 2 [1]; in data set [2]; in data set [3]; in the data set on Influenza A virus [4]; with Human alphaherpesvirus 2 [5]; in [6]) was inactive. The outcome (in the data set with Sindbis virus; with Punta Toro virus; in the data set with Coxsackievirus B4; in [10]; with Influenza B virus; in the data set on Human respirovirus 3) was inactive. Further, the outcome (in [11]; in the data set on Human alphaherpesvirus 3 [12]; in the data set with Human alphaherpesvirus 1 [13]; with Human alphaherpesvirus 1 [14]; with Influenza A virus [15]; in the data set on Vaccinia virus) was inactive. The outcome in the data set on Feline coronavirus and with Human alphaherpesvirus 3 [16] was inactive. Also, the pEC50 in the data set with Human betaherpesvirus 5 [7] and in the data set with Human betaherpesvirus 5 [8] was 4.35 in each case. The MCC in data set [9] is at least 100 µM. For the same compound, the CC50 in the data set with HEL is above 100 µM.

`CC(C)(C)c1ccc(OCCCCCn2ccc(=O)[nH]c2=O)cc1`: the outcome (in the data set on Human alphaherpesvirus 2 [1]; in [2]; in data set [3]; in the data set with Influenza A virus [4]; in the data set on Human alphaherpesvirus 2 [5]; in data set [6]) was inactive. Besides, the result (with Sindbis virus; in the data set on Punta Toro virus; with Coxsackievirus B4; in [10]; in the data set on Influenza B virus; in the data set with Human respirovirus 3) was inactive. Moreover, the result (in data set [11]; with Human alphaherpesvirus 3 [12]; in the data set on Human alphaherpesvirus 1 [13]; with Human alphaherpesvirus 1 [14]; with Influenza A virus [15]; in the data set on Vaccinia virus) was inactive. Also, the result in the data set on Feline coronavirus and with Human alphaherpesvirus 3 [16] was inactive. In addition, the results for the pEC50 with Human betaherpesvirus 5 [7] and in the data set with Human betaherpesvirus 5 [8] were 4.85 and 4.92, respectively. Moreover, the MCC in data set [9] is 100 µM. For the same compound, the midpoint of cytotoxicity in the data set on HEL, the CC50, lay at 40 µM.

`O=c1[nH]c(=O)n(CCCCCOc2ccc(Br)cc2)cc1Br`: the outcome (in the data set on Human alphaherpesvirus 2 [1]; in data set [2]; in [3]; in the data set on Influenza A virus [4]; with Human alphaherpesvirus 2 [5]; in data set [6]) was inactive. For the same compound, the outcome (in the data set on Sindbis virus; in the data set with Punta Toro virus; in the data set on Coxsackievirus B4; in data set [10]; with Influenza B virus; in the data set on Human respirovirus 3) was inactive. In addition, the result (in data set [11]; in the data set on Human alphaherpesvirus 3 [12]; in the data set on Human alphaherpesvirus 1 [13]; in the data set with Human alphaherpesvirus 1 [14]; in the data set on Influenza A virus [15]; with Vaccinia virus) was inactive. Further, the outcome in the data set on Feline coronavirus and in the data set on Human alphaherpesvirus 3 [16] was inactive. Moreover, the pEC50 in the data set with Human betaherpesvirus 5 [7] was 4.44; in the data set on Human betaherpesvirus 5 [8] it was 4.17. For the same compound, in data set [9], the MCC is above 100 µM. The same compound yielded a CC50 with HEL above 100 µM.

The term pEC50 denotes the negative decadic logarithm of the EC50, by convention in mol/L. For orientation: CC50 means the concentration that lowers cell viability or growth by half. Low values mean greater toxicity to the cells, high ones lower toxicity to the cells.
